Test [1] deals with Metabotropic glutamate receptor 5 (Rattus norvegicus, UniProt P31424). The test is described as follows: Displacement of [3H]MPEP from mGluR5 in rat brain. It is filed as tissue-based. The essentials: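 Competition binding on rat brain homogenate mGlu5 against [3H]MPEP at 1.0 nM. Run by the NIMH Psychoactive Drug Screening Program. Ki derived from triplicate determinations, n = 6 for some ligands. Values cited from earlier work were not measured here.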

Another test has as its target Mu-type opioid receptor (Homo sapiens, UniProt P35372). The test is described as follows: Binding affinity to MOR.
Test [2] has as its target 5-hydroxytryptamine receptor 5A (Homo sapiens, UniProt P47898). As to the kind of experiment: Binding affinity to 5HT5A receptor.
Test [3] is described as follows: Binding affinity to benzodiazepine receptor in rat brain. It is filed as tissue-based.
Test [4] concerns the target Sigma non-opioid intracellular receptor 1 (Homo sapiens, UniProt Q99720). The test is described as follows: Binding affinity to sigma 1 receptor.
Test [5] concerns the target 5-hydroxytryptamine receptor 1A (Homo sapiens, UniProt P08908). The test is described as follows: Binding affinity to 5HT1A receptor.
Test [6] has as its target Alpha-1A adrenergic receptor (Homo sapiens, UniProt P35348). The test is described as follows: Binding affinity to adrenergic alpha1A receptor.
Test [7] addresses 5-hydroxytryptamine receptor 2A (Homo sapiens, UniProt P28223). As to the kind of experiment: Binding affinity to 5HT2A receptor.
Test [8] in a line: Binding affinity to NMDA receptor PCP binding site.
In test [9] the target is Muscarinic acetylcholine receptor M4 (Homo sapiens, UniProt P08173). The test is described as follows: Binding affinity to muscarinic M4 receptor.
Test [10] deals with Alpha-2A adrenergic receptor (Homo sapiens, UniProt P08913). As to the kind of experiment: Binding affinity to adrenergic alpha2A receptor.
The target in test [11] is Beta-1 adrenergic receptor (Homo sapiens, UniProt P08588). As to the kind of experiment: Binding affinity to adrenergic beta1 receptor.
Beta-1 adrenergic receptor, sequence (P08588 whole entry): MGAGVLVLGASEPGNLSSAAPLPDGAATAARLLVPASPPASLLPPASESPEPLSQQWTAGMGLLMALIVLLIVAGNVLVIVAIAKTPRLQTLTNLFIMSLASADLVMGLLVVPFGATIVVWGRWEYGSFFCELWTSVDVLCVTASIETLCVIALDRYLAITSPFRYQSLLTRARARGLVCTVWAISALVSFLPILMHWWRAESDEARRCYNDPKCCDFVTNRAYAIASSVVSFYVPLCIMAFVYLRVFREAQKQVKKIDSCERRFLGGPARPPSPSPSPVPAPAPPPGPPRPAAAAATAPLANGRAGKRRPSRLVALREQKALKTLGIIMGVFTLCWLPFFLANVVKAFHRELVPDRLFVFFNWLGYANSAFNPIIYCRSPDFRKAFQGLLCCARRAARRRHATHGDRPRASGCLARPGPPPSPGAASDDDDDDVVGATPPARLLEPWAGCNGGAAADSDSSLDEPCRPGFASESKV
The target of the next test is Histamine H3 receptor (Homo sapiens, UniProt Q9Y5N1). As to the kind of experiment: Binding affinity to histamine H3 receptor.
The next test addresses D(3) dopamine receptor (Homo sapiens, UniProt P35462). As to the kind of experiment: Binding affinity to dopamine D3 receptor.
Test [12] addresses 5-hydroxytryptamine receptor 2C (Homo sapiens, UniProt P28335). As to the kind of experiment: Binding affinity to 5HT2C receptor.
The target of a further test is D(1A) dopamine receptor (Homo sapiens, UniProt P21728). As to the kind of experiment: Binding affinity to dopamine D1 receptor.
The target of test [13] is Alpha-2C adrenergic receptor (Homo sapiens, UniProt P18825). The test is described as follows: Binding affinity to adrenergic Alpha-2C receptor.
Test [14] has as its target Metabotropic glutamate receptor 2 (Homo sapiens, UniProt Q14416). The test is described as follows: Binding affinity to mGluR2 receptor.
Test [15] is described as follows: Binding affinity to sigma 2 receptor.
The target in test [16] is Metabotropic glutamate receptor 6 (Homo sapiens, UniProt O15303). The test is described as follows: Binding affinity to mGluR6 receptor.
Test [17] concerns the target Alpha-2B adrenergic receptor (Homo sapiens, UniProt P18089). As to the kind of experiment: Binding affinity to adrenergic alpha2B receptor.
Test [18] addresses 5-hydroxytryptamine receptor 1E (Homo sapiens, UniProt P28566). As to the kind of experiment: Binding affinity to 5HT1E receptor.
The target in test [19] is Sodium-dependent noradrenaline transporter (Homo sapiens, UniProt P23975). As to the kind of experiment: Binding affinity to NET.
The target of test [20] is 5-hydroxytryptamine receptor 7 (Homo sapiens, UniProt P34969). The test is described as follows: Binding affinity to 5HT7 receptor.
The next test has as its target D(2) dopamine receptor (Homo sapiens, UniProt P14416). The test is described as follows: Binding affinity to dopamine D2 receptor.
The target in a further test is Histamine H4 receptor (Homo sapiens, UniProt Q9H3N8). The test is described as follows: Binding affinity to histamine H4 receptor.
The target in test [21] is Muscarinic acetylcholine receptor M1 (Homo sapiens, UniProt P11229). As to the kind of experiment: Binding affinity to muscarinic M1 receptor.
The target in test [22] is 5-hydroxytryptamine receptor 1D (Homo sapiens, UniProt P28221). The test is described as follows: Binding affinity to 5HT1D receptor.
Test [23] addresses Kappa-type opioid receptor (Homo sapiens, UniProt P41145). The test is described as follows: Binding affinity to KOR.
Test [24] deals with Alpha-1B adrenergic receptor (Homo sapiens, UniProt P35368). As to the kind of experiment: Binding affinity to adrenergic Alpha-1B receptor.
Test [25] is described as follows: Binding affinity to GABAA receptor.
The target in test [26] is Muscarinic acetylcholine receptor M5 (Homo sapiens, UniProt P08912). The test is described as follows: Binding affinity to muscarinic M5 receptor.
For test [27], the target named is 5-hydroxytryptamine receptor 2B (Homo sapiens, UniProt P41595). The test is described as follows: Binding affinity to 5HT2B receptor.
Test [28] concerns the target Delta-type opioid receptor (Homo sapiens, UniProt P41143). As to the kind of experiment: Binding affinity to DOR.
The target of test [29] is 5-hydroxytryptamine receptor 3A (Homo sapiens, UniProt P46098). As to the kind of experiment: Binding affinity to 5HT3 receptor.
5-hydroxytryptamine receptor 3A, sequence (P46098 whole entry): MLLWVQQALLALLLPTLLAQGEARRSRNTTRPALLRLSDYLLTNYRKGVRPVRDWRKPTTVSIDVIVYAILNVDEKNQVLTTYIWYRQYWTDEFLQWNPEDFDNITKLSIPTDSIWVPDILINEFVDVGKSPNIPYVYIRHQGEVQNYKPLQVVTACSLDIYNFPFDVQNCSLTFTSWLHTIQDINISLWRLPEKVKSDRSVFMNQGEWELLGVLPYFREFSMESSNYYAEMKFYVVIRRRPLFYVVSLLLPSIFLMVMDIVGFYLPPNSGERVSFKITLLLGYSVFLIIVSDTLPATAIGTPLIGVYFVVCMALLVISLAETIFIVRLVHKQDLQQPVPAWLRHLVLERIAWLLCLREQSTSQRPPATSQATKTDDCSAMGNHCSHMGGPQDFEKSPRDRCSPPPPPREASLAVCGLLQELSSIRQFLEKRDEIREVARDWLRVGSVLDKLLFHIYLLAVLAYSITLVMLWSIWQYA
A further test concerns the target Histamine H1 receptor (Homo sapiens, UniProt P35367). As to the kind of experiment: Binding affinity to histamine H1 receptor.
For test [30], the target named is Metabotropic glutamate receptor 1 (Homo sapiens, UniProt Q13255). The test is described as follows: Binding affinity to mGluR1 receptor.
In test [31] the target is Sodium-dependent serotonin transporter (Homo sapiens, UniProt P31645). As to the kind of experiment: Binding affinity to SERT receptor.
Test [32] deals with Sodium-dependent dopamine transporter (Homo sapiens, UniProt Q01959). The test is described as follows: Binding affinity to DAT.
Sodium-dependent dopamine transporter, sequence (Q01959 whole entry): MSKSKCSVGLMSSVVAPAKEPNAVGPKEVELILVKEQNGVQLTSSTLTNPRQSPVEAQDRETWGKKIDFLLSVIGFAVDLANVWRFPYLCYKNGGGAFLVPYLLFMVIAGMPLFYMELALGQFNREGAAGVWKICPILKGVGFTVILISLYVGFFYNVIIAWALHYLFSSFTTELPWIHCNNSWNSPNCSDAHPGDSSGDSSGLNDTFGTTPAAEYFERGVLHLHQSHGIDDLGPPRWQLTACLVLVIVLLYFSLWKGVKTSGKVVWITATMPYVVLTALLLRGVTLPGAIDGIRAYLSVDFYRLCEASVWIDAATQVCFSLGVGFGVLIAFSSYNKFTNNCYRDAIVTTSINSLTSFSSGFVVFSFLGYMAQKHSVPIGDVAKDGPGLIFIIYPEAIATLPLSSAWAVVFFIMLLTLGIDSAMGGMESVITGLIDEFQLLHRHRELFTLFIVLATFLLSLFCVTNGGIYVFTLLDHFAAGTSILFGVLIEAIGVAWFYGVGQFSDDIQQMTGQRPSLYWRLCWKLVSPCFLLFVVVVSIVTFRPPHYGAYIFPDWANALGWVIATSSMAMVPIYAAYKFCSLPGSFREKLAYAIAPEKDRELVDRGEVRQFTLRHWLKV
The target in test [33] is Metabotropic glutamate receptor 4 (Homo sapiens, UniProt Q14833). The test is described as follows: Binding affinity to mGluR4 receptor.
Test [34] deals with Metabotropic glutamate receptor 8 (Homo sapiens, UniProt O00222). The test is described as follows: Binding affinity to mGluR8 receptor.
Metabotropic glutamate receptor 8, sequence (O00222 whole entry): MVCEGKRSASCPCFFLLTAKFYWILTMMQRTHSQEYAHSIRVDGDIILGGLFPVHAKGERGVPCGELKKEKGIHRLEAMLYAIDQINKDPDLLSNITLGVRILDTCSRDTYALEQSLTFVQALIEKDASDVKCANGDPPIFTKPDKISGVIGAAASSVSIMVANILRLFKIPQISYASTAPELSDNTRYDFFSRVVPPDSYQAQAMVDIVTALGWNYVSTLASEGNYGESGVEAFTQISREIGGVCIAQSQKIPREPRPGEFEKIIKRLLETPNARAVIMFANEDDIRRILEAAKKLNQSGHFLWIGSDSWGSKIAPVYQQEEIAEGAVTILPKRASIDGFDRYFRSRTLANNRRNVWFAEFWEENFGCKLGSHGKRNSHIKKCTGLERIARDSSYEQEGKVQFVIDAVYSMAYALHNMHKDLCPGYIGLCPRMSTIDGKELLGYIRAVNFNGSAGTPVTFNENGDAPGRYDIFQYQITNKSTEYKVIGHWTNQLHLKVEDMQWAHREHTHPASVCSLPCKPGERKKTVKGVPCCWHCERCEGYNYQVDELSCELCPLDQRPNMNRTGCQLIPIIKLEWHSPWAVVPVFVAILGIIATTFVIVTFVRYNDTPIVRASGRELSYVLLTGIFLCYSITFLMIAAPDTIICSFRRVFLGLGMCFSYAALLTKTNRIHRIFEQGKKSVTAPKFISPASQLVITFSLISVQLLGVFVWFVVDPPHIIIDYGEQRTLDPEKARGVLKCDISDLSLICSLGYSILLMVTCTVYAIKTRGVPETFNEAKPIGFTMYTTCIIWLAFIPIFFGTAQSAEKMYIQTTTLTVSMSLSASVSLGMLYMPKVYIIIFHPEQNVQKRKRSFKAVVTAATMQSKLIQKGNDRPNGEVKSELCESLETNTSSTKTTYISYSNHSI
The target in test [35] is 5-hydroxytryptamine receptor 6 (Homo sapiens, UniProt P50406). The test is described as follows: Binding affinity to 5HT6 receptor.
In test [36] the target is Beta-2 adrenergic receptor (Homo sapiens, UniProt P07550). As to the kind of experiment: Binding affinity to adrenergic beta2 receptor.
The next test has as its target Histamine H2 receptor (Homo sapiens, UniProt P25021). The test is described as follows: Binding affinity to histamine H2 receptor.
For test [37], the target named is Alpha-1D adrenergic receptor (Homo sapiens, UniProt P25100). As to the kind of experiment: Binding affinity to adrenergic Alpha-1D receptor.
Test [38] addresses Muscarinic acetylcholine receptor M2 (Homo sapiens, UniProt P08172). The test is described as follows: Binding affinity to muscarinic M2 receptor.
Test [39] addresses Muscarinic acetylcholine receptor M3 (Homo sapiens, UniProt P20309). As to the kind of experiment: Binding affinity to muscarinic M3 receptor.
The next test addresses D(1B) dopamine receptor (Homo sapiens, UniProt P21918). As to the kind of experiment: Binding affinity to dopamine D5 receptor.
Test [40] has as its target 5-hydroxytryptamine receptor 1B (Homo sapiens, UniProt P28222). As to the kind of experiment: Binding affinity to 5HT1B receptor.
Another test has as its target D(4) dopamine receptor (Homo sapiens, UniProt P21917). As to the kind of experiment: Binding affinity to dopamine D4 receptor.
Test [41] concerns the target Beta-3 adrenergic receptor (Homo sapiens, UniProt P13945). As to the kind of experiment: Binding affinity to adrenergic beta3 receptor.

The structures appear in SMILES notation. Some results are limits rather than exact numbers.

Usually Ki stands for a dissociation constant, usually derived from enzyme kinetics or from competition with a known ligand.

Metabotropic glutamate receptor 5, sequence (P31424 whole entry): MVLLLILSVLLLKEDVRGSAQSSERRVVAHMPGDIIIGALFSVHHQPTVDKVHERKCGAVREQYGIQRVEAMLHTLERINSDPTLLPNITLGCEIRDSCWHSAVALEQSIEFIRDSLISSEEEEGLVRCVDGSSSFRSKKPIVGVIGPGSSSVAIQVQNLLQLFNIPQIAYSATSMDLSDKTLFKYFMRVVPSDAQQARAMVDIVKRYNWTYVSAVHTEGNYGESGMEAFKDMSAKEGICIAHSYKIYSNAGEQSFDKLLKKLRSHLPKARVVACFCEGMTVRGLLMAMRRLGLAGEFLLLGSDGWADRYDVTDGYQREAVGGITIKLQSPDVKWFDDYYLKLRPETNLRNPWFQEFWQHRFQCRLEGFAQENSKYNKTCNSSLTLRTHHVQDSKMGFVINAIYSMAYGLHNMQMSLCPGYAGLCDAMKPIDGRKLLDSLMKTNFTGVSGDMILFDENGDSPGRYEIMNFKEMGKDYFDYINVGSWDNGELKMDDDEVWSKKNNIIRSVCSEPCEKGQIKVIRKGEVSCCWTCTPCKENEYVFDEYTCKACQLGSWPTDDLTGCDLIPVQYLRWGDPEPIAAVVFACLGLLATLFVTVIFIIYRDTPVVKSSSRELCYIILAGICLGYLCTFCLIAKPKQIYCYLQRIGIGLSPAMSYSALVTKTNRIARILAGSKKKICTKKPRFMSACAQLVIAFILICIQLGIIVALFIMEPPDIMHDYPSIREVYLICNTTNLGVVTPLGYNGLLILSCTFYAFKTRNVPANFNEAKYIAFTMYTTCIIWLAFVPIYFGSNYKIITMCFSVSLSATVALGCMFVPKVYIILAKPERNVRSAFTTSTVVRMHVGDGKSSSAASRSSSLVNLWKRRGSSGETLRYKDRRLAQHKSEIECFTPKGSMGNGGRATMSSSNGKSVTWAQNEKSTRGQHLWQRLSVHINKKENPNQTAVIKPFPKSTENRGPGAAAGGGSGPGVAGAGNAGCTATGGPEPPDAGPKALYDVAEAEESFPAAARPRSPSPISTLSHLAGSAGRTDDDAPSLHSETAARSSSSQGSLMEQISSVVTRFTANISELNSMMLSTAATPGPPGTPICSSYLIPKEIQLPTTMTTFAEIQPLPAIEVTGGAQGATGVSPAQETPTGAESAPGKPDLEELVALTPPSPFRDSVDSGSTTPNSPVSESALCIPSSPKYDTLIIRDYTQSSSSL
Kappa-type opioid receptor, sequence (P41145 whole entry): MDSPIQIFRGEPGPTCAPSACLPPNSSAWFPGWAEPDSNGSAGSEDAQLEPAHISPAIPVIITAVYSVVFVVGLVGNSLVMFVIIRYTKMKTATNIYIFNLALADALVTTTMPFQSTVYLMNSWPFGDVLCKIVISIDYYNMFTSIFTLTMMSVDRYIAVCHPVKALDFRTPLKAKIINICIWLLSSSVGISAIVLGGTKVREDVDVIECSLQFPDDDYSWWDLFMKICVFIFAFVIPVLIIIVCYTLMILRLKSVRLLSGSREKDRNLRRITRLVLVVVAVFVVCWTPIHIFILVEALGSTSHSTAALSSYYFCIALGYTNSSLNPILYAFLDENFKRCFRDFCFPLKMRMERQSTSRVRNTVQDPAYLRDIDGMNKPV
Histamine H2 receptor, sequence (P25021 whole entry): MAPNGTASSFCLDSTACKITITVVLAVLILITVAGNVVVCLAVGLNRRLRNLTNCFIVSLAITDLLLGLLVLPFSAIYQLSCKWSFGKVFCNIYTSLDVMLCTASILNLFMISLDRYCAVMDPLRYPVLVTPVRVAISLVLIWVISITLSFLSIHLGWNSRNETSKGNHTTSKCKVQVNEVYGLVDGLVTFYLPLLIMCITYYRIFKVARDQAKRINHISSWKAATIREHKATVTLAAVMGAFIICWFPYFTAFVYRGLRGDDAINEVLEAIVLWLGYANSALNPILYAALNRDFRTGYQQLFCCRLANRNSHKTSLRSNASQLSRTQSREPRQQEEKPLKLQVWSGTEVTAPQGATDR
5-hydroxytryptamine receptor 1E, sequence (P28566 whole entry): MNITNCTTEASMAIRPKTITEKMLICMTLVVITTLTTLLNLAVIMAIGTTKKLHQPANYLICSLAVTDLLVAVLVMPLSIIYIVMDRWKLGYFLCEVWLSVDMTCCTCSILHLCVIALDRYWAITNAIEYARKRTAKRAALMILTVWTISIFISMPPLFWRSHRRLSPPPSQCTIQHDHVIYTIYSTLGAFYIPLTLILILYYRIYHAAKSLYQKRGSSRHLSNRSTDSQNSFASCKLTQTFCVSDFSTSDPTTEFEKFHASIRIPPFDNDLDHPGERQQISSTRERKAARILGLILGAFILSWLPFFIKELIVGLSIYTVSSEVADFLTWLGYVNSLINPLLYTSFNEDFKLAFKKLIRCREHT
Sigma non-opioid intracellular receptor 1, sequence (Q99720 whole entry): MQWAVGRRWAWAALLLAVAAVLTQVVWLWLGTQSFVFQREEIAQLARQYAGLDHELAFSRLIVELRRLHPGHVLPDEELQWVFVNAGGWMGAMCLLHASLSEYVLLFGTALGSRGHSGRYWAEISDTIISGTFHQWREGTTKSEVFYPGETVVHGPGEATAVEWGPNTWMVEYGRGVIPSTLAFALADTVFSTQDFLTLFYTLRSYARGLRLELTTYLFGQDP

`N#Cc1cccc(C#Cc2csc(F)n2)c1` showed a Ki in test [1] of 1.6 nM.

In the case of `N#Cc1cccc(C#Cc2csc(I)n2)c1`, in test [1], the Ki was found to be 4.2 nM.

With `N#Cc1cc(F)cc(C#Cc2csc(F)n2)c1`, the Ki (on Mu-type opioid receptor; in [2]; in [3]; in [4]; in test [5]; in test [6]) was above 10 µM each time. Besides, the inhibitory constant (Ki) (in [7]; in [8]; in [9]; in test [10]; in [11]; on Histamine H3 receptor) was above 10 µM in each case. Also, the inhibition constant Ki (at D(3) dopamine receptor; in test [12]; at D(1A) dopamine receptor; in [13]; in [14]; in test [15]) was above 10 µM in each case. Also, the inhibition constant (Ki) (in test [16]; in test [17]; in test [18]; in test [19]; in test [20]; at D(2) dopamine receptor) was above 10 µM in each case. The inhibition constant Ki (on Histamine H4 receptor; in [21]; in test [22]; in test [23]; in test [24]; in [25]) was above 10 µM each time. For the same compound, the Ki (in test [26]; in [27]; in test [28]; in test [29]; at Histamine H1 receptor; in [30]) was above 10 µM in each case. The Ki in test [31], in test [32], in test [33], in test [34], in test [35] and in [36] was above 10 µM in each case. Besides, the Ki at Histamine H2 receptor was above 10 µM; in [37] it was above 10 µM; in test [1], 0.28 nM; in test [38], above 10 µM; in test [39], above 10 µM; at D(1B) dopamine receptor, above 10 µM. Moreover, the inhibitory constant (Ki) (in test [40]; at D(4) dopamine receptor; in test [41]) was above 10 µM each time.

Compound `N#Cc1cccc(C#Cc2csc(Cl)n2)c1` yielded a Ki in [1] of 0.27 nM.

Compound `N#Cc1cccc(C#Cc2csc(Br)n2)c1` showed a Ki in test [1] of 3.7 nM.

`N#CCc1cccc(C#Cc2csc(Cl)n2)c1` gave a Ki in test [1] of 3.1 nM.

Compound `N#Cc1cc(F)cc(C#Cc2csc(Cl)n2)c1` returned a Ki in test [1] of 0.4 nM.

In test [1], `COc1cccc(C#Cc2csc(N)n2)c1` gave a Ki of 18.6 nM.

With `N#CCc1cccc(C#Cc2csc(I)n2)c1`, the affinity in test [1] corresponds to a Ki of 23.3 nM.

Consider `COc1cccc(C#Cc2csc(F)n2)c1`, for which the inhibition constant (Ki) in [1] was found to be 22.7 nM.

As to `N#Cc1cc(F)cc(C#Cc2csc(I)n2)c1`, the affinity in [1], expressed as Ki, was 1.3 nM.

As to `N#Cc1cccc(C#Cc2csc(N)n2)c1`, the inhibition constant Ki in test [1] is 0.9 nM.

`Cc1nc(C#Cc2cc(F)cc(C#N)c2)cs1` gave a Ki in test [1] of 0.08 nM.

`N#CCc1cccc(C#Cc2csc(Br)n2)c1`: the Ki in [1] turned out to be 3.3 nM.

In turn, `N#CCc1cccc(C#Cc2csc(N)n2)c1` gave a Ki in test [1] of 5.9 nM.

`N#CCc1cccc(C#Cc2csc(F)n2)c1`: in test [1], the inhibitory constant (Ki) amounted to 3.9 nM.

For the compound `N#Cc1cc(F)cc(C#Cc2csc(CF)n2)c1`, the inhibition constant (Ki) in [1] was found to be 0.036 nM.

In test [1], `COc1cccc(C#Cc2csc(I)n2)c1` displayed an inhibition constant Ki of 133 nM.

In test [1], `N#Cc1cc(F)cc(C#Cc2csc(Br)n2)c1` yielded a Ki of 0.95 nM.

`N#Cc1cc(F)cc(C#Cc2csc(N)n2)c1` showed a Ki in test [1] of 0.25 nM.

`COc1cccc(C#Cc2csc(Br)n2)c1` registered a Ki in test [1] of 22.3 nM.

`COc1cccc(C#Cc2csc(Cl)n2)c1` gave an inhibitory constant (Ki) in [1] of 8.1 nM.

In test [1], `Fc1nc(C#Cc2ccccc2)cs1` returned an inhibition constant Ki of 122 nM.
